Experimental data as given in ChEMBL document CHEMBL3286113, “New potent antibacterial oxazolidinone (MRX-I) with an improved class safety profile” (J Med Chem, 2014).
Converted amounts (≈) assume the structure as drawn.

How the values were obtained:
[1] = system: Staphylococcus aureus; experiment: Antibacterial activity against methicillin-sensitive Staphylococcus aureus ATCC 29213 in po dosed mouse systemic infection model; type: functional; conditions: ATCC 29213, po
[2] = system: Streptococcus pneumoniae; experiment: Antibacterial activity against penicillin-resistant Streptococcus pneumoniae isolate 0613 in po dosed mouse systemic infection model; type: functional; conditions: isolate 0613, po
[3] = Clastogenicity in CHL cells assessed as induction of structural chromosomal aberration at 25 to 200 ug/mL measured over 24 hrs in absence of metabolic activation; type: toxicity, cell-based, Cricetulus griseus; conditions: chinese hamster
Outline: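 Chromosomal aberration test in Chinese hamster lung cells, run with and without metabolic activation. Exposure was 50−400 μg/mL for 6 h or 25−200 μg/mL for 24 h, and structural chromosome aberrations were scored.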

[4] = system: Homo sapiens; experiment: Toxicity in human assessed as change in platelet count at 600 to 800 mg, po administered as single dose with meal on day 1 and day 15 followed by bid with meal on day 2 to day 14 measured during compound treatment; type: organism-based; conditions: in vivo
[5] = Cmax in female rat at 15 mg/kg, po; type: ADME, organism-based; parameters: dose 15 mg/kg, route oral; conditions: in vivo
[6] = Tmax in fasted human at 300 mg, po administered as single dose; type: ADME, organism-based; conditions: in vivo
Outline: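 Randomized single-dose, three-period Latin-square crossover in 12 healthy volunteers (six per gender), fasting. Single oral doses of 300, 600 and 900 mg were separated by a 1-week washout. PK parameters were derived by noncompartmental analysis.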

[7] = Half life in female rat at 45 mg/kg, po; type: ADME, organism-based; parameters: dose 45 mg/kg, route oral; conditions: in vivo
[8] = system: Canis familiaris; experiment: Dose normalized Cmax in po dosed dog; type: ADME, organism-based, Canis lupus familiaris; conditions: in vivo
[9] = system: Enterococcus faecalis; experiment: Antibacterial activity against vancomycin-sensitive Enterococcus faecalis ATCC 29212; type: functional
[10] = Oral bioavailability in mouse; type: ADME, organism-based; conditions: in vivo
[11] = system: Rattus norvegicus; experiment: Toxicity in female rat assessed as effect on lymphocyte count at 200 to 300 mg/kg/day, po bid administered for 4 weeks (reference value: 74.8%); type: organism-based; parameters: route oral; conditions: in vivo, 672 h
[12] = system: Rattus norvegicus; experiment: Toxicity in female rat assessed as effect on mean corpuscular volume at 100 mg/kg/day, po bid administered for 4 weeks (reference value: 53.72 fL); type: organism-based; parameters: route oral; conditions: in vivo, 672 h
[13] = Half life in female rat at 15 mg/kg, po; type: ADME, organism-based; parameters: dose 15 mg/kg, route oral; conditions: in vivo
[14] = system: Staphylococcus aureus; experiment: Antibacterial activity against Staphylococcus aureus in po dosed mouse septicemia model; type: functional
[15] = system: Rattus norvegicus; experiment: Toxicity in female rat assessed as effect on mean corpuscular hemoglobin level at 100 mg/kg/day, po bid administered for 4 weeks (reference value: 19.5 pg); type: organism-based; parameters: route oral; conditions: in vivo, 672 h
[16] = system: Staphylococcus saprophyticus; experiment: Antibacterial activity against Staphylococcus saprophyticus; type: functional
[17] = Cmax in fasted human at 900 mg, po administered as single dose; type: ADME, organism-based; parameters: dose 900 mg, route oral; conditions: in vivo
Outline: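 Healthy volunteers (12; six of each sex) in a three-period Latin-square crossover. Each received single oral doses of 300, 600 and 900 mg under fasting conditions, with a 1-week washout between doses. Parameters from a noncompartmental model.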

[18] = system: Enterococcus faecalis; experiment: Antibacterial activity against vancomycin-sensitive Enterococcus faecalis ATCC 29212 in po dosed mouse systemic infection model; type: functional; conditions: ATCC 29212, po
[19] = system: Homo sapiens; experiment: Toxicity in human assessed as change in neutrophil count at 600 to 800 mg, po administered as single dose with meal on day 1 and day 15 followed by bid with meal on day 2 to day 14 measured during compound treatment; type: organism-based; conditions: in vivo
[20] = system: Canis familiaris; experiment: Dose normalized AUC (0 to t) in po dosed dog; type: ADME, organism-based, Canis lupus familiaris; conditions: in vivo
[21] = system: Staphylococcus aureus; experiment: Antibacterial activity against Staphylococcus aureus measured after 6 serial passages; type: functional
[22] = system: Staphylococcus aureus; experiment: Antibacterial activity against methicillin-sensitive Staphylococcus aureus ATCC 29213 in mouse thigh infection model assessed as reduction of log10 CFU per thigh at 5 mg/kg, po; type: functional
Outline: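 Mouse thigh infection with S. aureus ATCC29213 (MSSA), 10 animals per dosing group. Oral doses were 5, 10, 20, 40 and 80 mg/kg. The read-out was log CFU per thigh after treatment, and the reduction (ΔLogCFU/thigh) was reported.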

[23] = system: Rattus norvegicus; experiment: Toxicity in female rat assessed as effect on RBC count at 100 mg/kg/day, po bid administered for 4 weeks (reference value: 7.28 x 10^12/L); type: organism-based; parameters: route oral; conditions: in vivo, 672 h
[24] = system: Streptococcus pneumoniae; experiment: Antibacterial activity against penicillin-sensitive Streptococcus pneumoniae isolate 0806 in po dosed mouse systemic infection model; type: functional; conditions: isolate 0806, po
[25] = system: Streptococcus sanguinis; experiment: Antibacterial activity against Streptococcus sanguinis; type: functional
[26] = Tmax in male rat at 5 mg/kg, po; type: ADME, organism-based; parameters: dose 5 mg/kg, route oral; conditions: in vivo
Outline: (§1)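 Male and female rats received single oral doses of 5, 15 or 45 mg/kg, with 5 mg/kg iv as a reference arm. Tmax was read from the plasma concentration–time profile for each gender.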

[27] = system: Homo sapiens; experiment: Toxicity in human assessed as change in RBC count at 600 to 800 mg, po administered as single dose with meal on day 1 and day 15 followed by bid with meal on day 2 to day 14 measured during compound treatment; type: organism-based; conditions: in vivo
[28] = system: Rattus norvegicus; experiment: Toxicity in female rat assessed as effect on hemoglobin level at 200 to 300 mg/kg/day, po bid administered for 4 weeks (reference value: 141.8 g/L); type: organism-based; parameters: route oral; conditions: in vivo, 672 h
[29] = system: Staphylococcus aureus; experiment: Antibacterial activity against Staphylococcus aureus measured after 2 serial passages; type: functional
[30] = Half life in female rat at 5 mg/kg, iv; type: ADME, organism-based; parameters: dose 5 mg/kg, route intravenous; conditions: in vivo
[31] = Tmax in po dosed rat; type: ADME, organism-based; conditions: in vivo
[32] = Tmax in human at 600 mg, po administered as single dose with meal measured on day 1; type: ADME, organism-based; conditions: in vivo
Outline: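 Randomized, double-blind, placebo-controlled multiple-dose study in 32 healthy subjects, half male and half female. Dosing was 600 or 800 mg orally with a meal, 28 doses over 15 days. A single dose was given on days 1 and 15 for full PK, with Q12h (BID) dosing on days 2−14.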

[33] = AUC (0 to t) in female rat at 45 mg/kg, po; type: ADME, organism-based; parameters: dose 45 mg/kg, route oral; conditions: plasma
Outline: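 Rat PK by gender, with single oral doses of 5, 15 and 45 mg/kg and an iv dose of 5 mg/kg. Tmax, Cmax, T1/2 and AUC0−t were reported per gender.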

[34] = system: Streptococcus pyogenes; experiment: Antibacterial activity against Streptococcus pyogenes isolate 556; type: functional
[35] = system: L5178Y; experiment: Mutagenicity in mouse tk +/- L5178Y cells assessed as increase in gene mutation frequency at 62.5 to 1000 ug/mL in presence of S9 fraction
[36] = system: Staphylococcus aureus; experiment: Antibacterial activity against methicillin-sensitive Staphylococcus aureus; type: functional
[37] = system: Staphylococcus aureus; experiment: Antibacterial activity against Staphylococcus aureus measured after 3 serial passages; type: functional
[38] = Tmax in male rat at 45 mg/kg, po; type: ADME, organism-based; parameters: dose 45 mg/kg, route oral; conditions: in vivo; outline: as §1
[39] = Oral bioavailability in rat; type: ADME, organism-based; conditions: in vivo
[40] = system: Staphylococcus aureus; experiment: Antibacterial activity against methicillin-resistant Staphylococcus aureus isolate 0605 in po dosed mouse thigh infection model; type: functional, organism-based; conditions: Thigh muscle
[41] = system: Rattus norvegicus; experiment: Toxicity in female rat assessed as effect on WBC count at 20 mg/kg/day, po bid administered for 4 weeks (reference value: 3.66 x 10^9/L); type: organism-based; parameters: route oral; conditions: in vivo, 672 h
[42] = system: Streptococcus pyogenes; experiment: Antibacterial activity against Streptococcus pyogenes isolate 556 in po dosed mouse systemic infection model; type: functional; conditions: isolate 556, po

Question: For O=C1C=CN(c2c(F)cc(N3C[C@H](CNc4ccon4)OC3=O)c(F)c2F)CC1 [CONTEZOLID], which ED50 [1] is on record?
Answer: Its ED50 is 8 mg/kg.

Question: What about the ED50 [2] of the same molecule?
Answer: The ED50 was 10.5 mg/kg.

Question: What about the Activity [3] of the same molecule?
Answer: Its Activity is “Non-toxic”.

Question: And the Activity [4]?
Answer: The Activity was “Non-toxic”.

Question: And the Cmax [5]?
Answer: Its Cmax is 17.2 µg/mL.

Question: And the Tmax [6]?
Answer: The Tmax was 1.25 h.

Question: What about the half-life [7] of the same molecule?
Answer: Its half-life is 1.87 h.

Question: What about the Cmax/dose [8] of the same molecule?
Answer: The Cmax/dose was 259 ng/mL/(mg/kg).

Question: And the MIC [9]?
Answer: The MIC was 1 mg/L (≈ 2.45 µM).

Question: What about the bioavailability [10] of the same molecule?
Answer: The bioavailability was 69%.

Question: What about the Activity [11] of the same molecule?
Answer: The Activity was 71.8%.

Question: And the Activity [12]?
Answer: Its Activity is 54.78 fL.

Question: What about the half-life [13] of the same molecule?
Answer: The half-life was 1.47 h.

Question: And the ED50 [14]?
Answer: Its ED50 is 7.9 mg/kg.

Question: What about the Activity [15] of the same molecule?
Answer: Its Activity is 20.28 pg.

Question: And the MIC50 [16]?
Answer: The MIC50 was 0.5 mg/L (≈ 1.22 µM).

Question: And the MIC90 [16]?
Answer: The MIC90 was 1 mg/L (≈ 2.45 µM).

Question: What about the Cmax [17] of the same molecule?
Answer: The Cmax was 15.2 µg/mL.

Question: What about the ED50 [18] of the same molecule?
Answer: Its ED50 is 14.1 mg/kg.

Question: And the Activity [19]?
Answer: Its Activity is “Non-toxic”.

Question: And the AUCt/dose [20]?
Answer: The AUCt/dose was 1664 ng·h/mL/mg/kg.

Question: What about the MIC [21] of the same molecule?
Answer: Its MIC is 2 mg/L (≈ 4.9 µM).

Question: What about the deltalog10CFU [22] of the same molecule?
Answer: The deltalog10CFU was 0.95.

Question: What about the Activity [23] of the same molecule?
Answer: Its Activity is 6.67 ×10¹² /L.

Question: What about the ED50 [24] of the same molecule?
Answer: The ED50 was 22 mg/kg.

Question: What about the MIC [25] of the same molecule?
Answer: The MIC was 0.25 mg/L (≈ 0.612 µM).

Question: What about the Tmax [26] of the same molecule?
Answer: The Tmax was 0.5 h.

Question: What about the Activity [27] of the same molecule?
Answer: Its Activity is “Non-toxic”.

Question: What about the Activity [28] of the same molecule?
Answer: The Activity was 117.6 g/L.

Question: What about the MIC [29] of the same molecule?
Answer: The MIC was 2 mg/L (≈ 4.9 µM).

Question: And the half-life [30]?
Answer: Its half-life is 1.51 h.

Question: What about the Tmax [31] of the same molecule?
Answer: The Tmax was 0.5 h.

Question: What about the Tmax [32] of the same molecule?
Answer: Its Tmax is 0.65 h.

Question: And the AUC(0-t) [33]?
Answer: The AUC(0-t) was 230 µg·h/mL.

Question: And the MIC [34]?
Answer: Its MIC is 1 mg/L (≈ 2.45 µM).

Question: And the Activity [35]?
Answer: The Activity was “Non-toxic”.

Question: What about the MIC [36] of the same molecule?
Answer: The MIC was 0.5 mg/L (≈ 1.22 µM).

Question: What about the MIC50 [36] of the same molecule?
Answer: The MIC50 was 0.5 mg/L (≈ 1.22 µM).

Question: What about the MIC90 [36] of the same molecule?
Answer: Its MIC90 is 0.5 mg/L (≈ 1.22 µM).

Question: What about the MIC [37] of the same molecule?
Answer: The MIC was 2 mg/L (≈ 4.9 µM).

Question: And the Tmax [38]?
Answer: Its Tmax is 1 h.

Question: And the bioavailability [39]?
Answer: Its bioavailability is 109%.

Question: And the Activity [40]?
Answer: The Activity was “Dose-dependent effect”.

Question: And the Activity [41]?
Answer: Its Activity is 4.5 ×10⁹ /L.

Question: What about the ED50 [42] of the same molecule?
Answer: Its ED50 is 8.9 mg/kg.
